Assay results from ChEMBL document CHEMBL1255408, “Roles of calcineurin and Crz1 in antifungal susceptibility and virulence of Candida glabrata” (2010).
Values after ≈ are worked out from the molar mass of the structure shown. Active and inactive are the calls of the source. The calls are words filed in the database; no cut-off is given here. Starred links: 1 amine or outer side, 2 acyl side, 3 side chain; linkers in the order of their positions; H or OH if unused. Positions of bridges follow the written chain, without caps; N, C: chain ends. Non-standard residues stand in square brackets, D forms with d. Residues, ends and D or L forms follow the SMILES beside them. *: point of attachment. hTyr(3S-OH,4S-OH,3'-OSO3H) = N[C@H](C(=O)O)[C@H](O)[C@@H](O)c1ccc(O)c(OS(=O)(=O)O)c1; Orn(4R-OH,5R-OH) = O=C([C@H](C[C@@H](O)[C@@H](O)N[*:3])N[*:1])[*:2]; Pro(3S-OH,4S-Me) = C[C@H]1CN[C@H](C(=O)O)[C@H]1O; X1 = CCCCCOc1ccc(-c2cc(-c3ccc(C(=O)*)cc3)no2)cc1; Gln(3R-OH) = NC(=O)C[C@@H](O)[C@H](N)C(=O)O; Hyp = O=C(O)[C@@H]1C[C@@H](O)CN1

Tests used:
Nakaseomyces glabratus [1] = assay: Antimicrobial activity against Candida glabrata TG172 containing deltacrz1 mutant at 1 mg/ml after 48 hrs; type: functional, organism-based
Method in brief: (§1)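 Spot assay: serial 10-fold dilutions of log-phase cells spotted on minimal-medium plates containing micafungin, Congo red or calcofluor white. Plates incubated 48 h at 30°C; each test repeated at least three times.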

Nakaseomyces glabratus [2] = assay: Antimicrobial activity against Candida glabrata TG162 containing calcineurin deltacnb1 mutant at 1 mg/ml after 48 hrs; type: functional, organism-based; method in brief: as §1
Nakaseomyces glabratus [3] = assay: Antimicrobial activity against Candida glabrata TG172 containing deltacrz1 mutant at 0.8 mg/ml after 48 hrs; type: functional, organism-based; method in brief: as §1
Nakaseomyces glabratus [4] = assay: Antimicrobial activity against Candida glabrata TG162 containing calcineurin deltacnb1 mutant at 0.8 mg/ml after 48 hrs; type: functional, organism-based; method in brief: as §1
Nakaseomyces glabratus [5] = assay: Fungicidal activity against calcineurin deltacnb1 mutant containing Candida glabrata TG163 complemented with CNB1 gene at 0.03 ug/ml after 24 hrs by colorimetric microdilution method; type: functional, organism-based
Method in brief: (§2)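 Log-phase cells at 2.5 × 10^3 CFU/ml in minimal medium, with or without micafungin (dissolved in distilled water). OD600 read after 24 h. Percent absorbance at 0.03 μg/ml relative to drug-free culture; mean and SD of three independent experiments.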

Nakaseomyces glabratus [6] = assay: Fungicidal activity against deltacrz1 mutant containing Candida glabrata TG173 complemented with CRZ1 gene at 0.03 ug/ml after 24 hrs by colorimetric microdilution method; type: functional, organism-based; method in brief: as §2
Nakaseomyces glabratus [7] = assay: Fungistatic activity against wild type Candida glabrata TG11 at 0.03 ug/ml after 24 hrs by colorimetric microdilution method; type: functional, organism-based
Nakaseomyces glabratus [8] = assay: Fungicidal activity against Candida glabrata TG162 containing calcineurin deltacnb1 mutant at 0.03 ug/ml after 24 hrs by colorimetric microdilution method; type: functional, organism-based; method in brief: as §2
Nakaseomyces glabratus [9] = assay: Fungicidal activity against Candida glabrata TG172 containing deltacrz1 mutant at 0.03 ug/ml after 24 hrs by colorimetric microdilution method; type: functional, organism-based; method in brief: as §2
Nakaseomyces glabratus [10] = assay: Antimicrobial activity against Candida glabrata TG162 containing calcineurin deltacnb1 mutant by colorimetric microdilution method; type: functional
Method in brief: (§3)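 MIC by commercially prepared colorimetric broth microdilution panel; agents tested were fluconazole, miconazole, itraconazole, voriconazole and amphotericin B.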

Nakaseomyces glabratus [11] = assay: Antimicrobial activity against wild type Candida glabrata TG11 by colorimetric microdilution method; type: functional; method in brief: as §3
Nakaseomyces glabratus [12] = assay: Antimicrobial activity against Candida glabrata TG172 containing deltacrz1 mutant by colorimetric microdilution method; type: functional; method in brief: as §3
Nakaseomyces glabratus [13] = assay: Antimicrobial activity against deltacrz1 mutant containing Candida glabrata TG173 complemented with CRZ1 gene by colorimetric microdilution method; type: functional; method in brief: as §3
Nakaseomyces glabratus [14] = assay: Antimicrobial activity against calcineurin deltacnb1 mutant containing Candida glabrata TG163 complemented with CNB1 gene by colorimetric microdilution method; type: functional; method in brief: as §3
Nakaseomyces glabratus [15] = assay: Antimicrobial activity against Candida glabrata TG172 containing deltacrz1 mutant assessed as reduction in […] cell viability by time kill study; type: functional, organism-based
Method in brief: (§4)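 Time-kill: log-phase cells at 5 × 10^5 CFU/ml in minimal medium with agitation, with or without fluconazole at several concentrations. Total cells counted by hemocytometer, viable cells by plating dilutions on YPD. Read-out is percent viability; mean and SD of three independent experiments.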

Nakaseomyces glabratus [16] = assay: Fungistatic activity against wild type Candida glabrata TG11 assessed as reduction in […] cell viability by time kill study; type: functional, organism-based; method in brief: as §4
Nakaseomyces glabratus [17] = assay: Fungistatic activity against calcineurin deltacnb1 mutant containing Candida glabrata TG163 complemented with CNB1 gene assessed as reduction in […] cell viability by time kill study; type: functional, organism-based; method in brief: as §4
Nakaseomyces glabratus [18] = assay: Fungicidal activity against Candida glabrata TG162 containing calcineurin deltacnb1 mutant assessed as reduction in […] cell viability by time kill study; type: functional, organism-based; method in brief: as §4
Nakaseomyces glabratus [19] = assay: Antimicrobial activity against deltacrz1 mutant containing Candida glabrata TG173 complemented with CRZ1 gene assessed as reduction in […] cell viability by time kill study; type: functional, organism-based; method in brief: as §4

| SMILES | MIC (Nakaseomyces glabratus [10]) | MIC (Nakaseomyces glabratus [11]) | MIC (Nakaseomyces glabratus [12]) | MIC (Nakaseomyces glabratus [13]) | MIC (Nakaseomyces glabratus [14]) | also measured |
| --- | --- | --- | --- | --- | --- | --- |
| Nc1c(/N=N/c2ccc(-c3ccc(/N=N/c4cc(S(=O)(=O)O)c5ccccc5c4N)cc3)cc2)cc(S(=O)(=O)O)c2ccccc12 | – | – | – | – | – | growth inhibition (GI) (Nakaseomyces glabratus [1]): Active; growth inhibition (GI) (Nakaseomyces glabratus [2]): Active |
| O=S(=O)(O)c1cc(Nc2nc(Nc3ccccc3)nc(N(CCO)CCO)n2)ccc1/C=C/c1ccc(Nc2nc(Nc3ccccc3)nc(N(CCO)CCO)n2)cc1S(=O)(=O)O | – | – | – | – | – | growth inhibition (GI) (Nakaseomyces glabratus [3]): inactive; growth inhibition (GI) (Nakaseomyces glabratus [4]): Active |
| CCCCCOc1ccc(-c2cc(-c3ccc(C(=O)N[C@H]4C[C@@H](O)[C@@H](O)NC(=O)[C@@H]5[C@@H](O)[C@@H](C)CN5C(=O)[C@H]([C@H](O)CC(N)=O)NC(=O)[C@H]([C@H](O)[C@@H](O)c5ccc(O)c(OS(=O)(=O)O)c5)NC(=O)[C@@H]5C[C@@H](O)CN5C(=O)[C@H]([C@@H](C)O)NC4=O)cc3)no2)cc1 (X1-[Orn(4R-OH,5R-OH)]T[Hyp][hTyr(3S-OH,4S-OH,3'-OSO3H)][Gln(3R-OH)][Pro(3S-OH,4S-Me)]; lactam 1-C) | – | – | – | – | – | growth inhibition (GI) (Nakaseomyces glabratus [5]): inactive; growth inhibition (GI) (Nakaseomyces glabratus [6]): inactive; growth inhibition (GI) (Nakaseomyces glabratus [7]): Active; growth inhibition (GI) (Nakaseomyces glabratus [8]): Active; growth inhibition (GI) (Nakaseomyces glabratus [9]): Active |
| C[C@@H]1[C@H](O)[C@@H](C)/C=C/C=C/C=C/C=C/C=C/C=C/C=C/[C@H](O[C@@H]2O[C@H](C)[C@@H](O)[C@H](N)[C@@H]2O)C[C@@H]2O[C@](O)(C[C@@H](O)C[C@@H](O)[C@H](O)CC[C@@H](O)C[C@@H](O)CC(=O)O[C@H]1C)C[C@H](O)[C@H]2C(=O)O [AMPHOTERICIN B] | 0.5 µg/mL (≈ 0.541 µM) | 0.5 µg/mL (≈ 0.541 µM) | 0.5 µg/mL (≈ 0.541 µM) | 0.5 µg/mL (≈ 0.541 µM) | 0.5 µg/mL (≈ 0.541 µM) | – |
| OC(Cn1cncn1)(Cn1cncn1)c1ccc(F)cc1F [FLUCONAZOLE] | 4 µg/mL (≈ 13.1 µM) | 16 µg/mL (≈ 52.2 µM) | 32 µg/mL (≈ 104 µM) | 16 µg/mL (≈ 52.2 µM) | 16 µg/mL (≈ 52.2 µM) | growth inhibition (GI) (Nakaseomyces glabratus [15]): inactive; growth inhibition (GI) (Nakaseomyces glabratus [16]): Active; growth inhibition (GI) (Nakaseomyces glabratus [17]): Active; growth inhibition (GI) (Nakaseomyces glabratus [18]): Active; growth inhibition (GI) (Nakaseomyces glabratus [19]): inactive |
| CCC(C)n1ncn(-c2ccc(N3CCN(c4ccc(OCC5COC(Cn6cncn6)(c6ccc(Cl)cc6Cl)O5)cc4)CC3)cc2)c1=O (centres undefined) [ITRACONAZOLE] | 0.5 µg/mL (≈ 0.709 µM) | 2 µg/mL (≈ 2.83 µM) | 1 µg/mL (≈ 1.42 µM) | 1 µg/mL (≈ 1.42 µM) | 2 µg/mL (≈ 2.83 µM) | – |
| Clc1ccc(COC(Cn2ccnc2)c2ccc(Cl)cc2Cl)c(Cl)c1 (centres undefined) [MICONAZOLE] | 0.125 µg/mL (≈ 0.3 µM) | 0.5 µg/mL (≈ 1.2 µM) | 1 µg/mL (≈ 2.4 µM) | 0.5 µg/mL (≈ 1.2 µM) | 0.5 µg/mL (≈ 1.2 µM) | – |
| C[C@@H](c1ncncc1F)[C@](O)(Cn1cncn1)c1ccc(F)cc1F [VORICONAZOLE] | 0.125 µg/mL (≈ 0.358 µM) | 0.25 µg/mL (≈ 0.716 µM) | 0.5 µg/mL (≈ 1.43 µM) | 0.25 µg/mL (≈ 0.716 µM) | 0.25 µg/mL (≈ 0.716 µM) | – |
